Source: PubChem
An excerpt weighted towards active compounds, which were near 1.4% of everything screened.
MT1-MMP act inh: blockers of MT1-MMP proenzyme processing, primary screen, HT1080 RFP-PRO-GFP cells, GFP/RFP fluorescence; Matrix metalloproteinase-14 (Homo sapiens), P50281; GFP/RFP ratio fluorescence, overnight; percent of plate control window, DMSO zero; GFP/RFP ratio change, % at 20 µM; actives 0.061% (n = 360,000);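 active means GFP/RFP ratio change of at least 30% with cell ATP level not reduced by more than half and red fluorescence within 50% of control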
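system = RFP-PRO-GFP reporter HT1080 cells | dosing = 20 µM single dose, 1% DMSO | timing = overnight cell settling, then overnight compound exposure, 37 °C, 5% CO2 | read-out basis = GFP/RFP fluorescence ratio | controls = DMSO and RFP-L50D-GFP cell wells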
TAG inh: inhibitors of triacylglycerol accumulation, primary screen, cell-based, uHTS, fluorescence, H9c2; H9c2 cells, Nile Red lipid (TAG) fluorescence; cells loaded with 200 µM oleic acid; inhibition, % at 12.5 µM; actives 0.66% (n = 230,000); AID 651582, 2012;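 active means pattern-corrected inhibition of lipid staining of at least 50% with the nuclear-stain viability signal not falling by more than 50%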;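 further: 0% = DMSO wells and 100% = triacsin C control wells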
Cardio protect: cardioprotection against H2O2-induced cell death, primary screen, uHTS, H9c2 cells, ATPLite luminescence; H9c2 cardiomyocytes, H2O2 injury protection, 2 h; protection from H2O2 cell death, % at 20 µM; actives 0.63% (n = 360,000); AID 588492, 2011;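 active means compounds giving at least 50% protection of heart cells from peroxide-induced death in the single-dose screen, raw or plate-pattern-corrected value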;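 further: 0% = DMSO wells with peroxide and 100% = DMSO wells without peroxide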
DAGLB inh: DAGLB lipase inhibitors, primary screen, biochemical, fluorescence, HTS | Diacylglycerol lipase-beta (Homo sapiens), Q8NCG7 | inhibition, % at 5.17 µM | HEK293T DAGLB membrane lysate, EnzChek fluorogenic substrate | actives 0.059% (n = 340,000) | AID 504411, 2011; in the data active means inhibition above about 34%;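 further: 0% = enzyme with vehicle and 100% = wells lacking enzyme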
Target sequence (Q8NCG7 whole entry, looked up): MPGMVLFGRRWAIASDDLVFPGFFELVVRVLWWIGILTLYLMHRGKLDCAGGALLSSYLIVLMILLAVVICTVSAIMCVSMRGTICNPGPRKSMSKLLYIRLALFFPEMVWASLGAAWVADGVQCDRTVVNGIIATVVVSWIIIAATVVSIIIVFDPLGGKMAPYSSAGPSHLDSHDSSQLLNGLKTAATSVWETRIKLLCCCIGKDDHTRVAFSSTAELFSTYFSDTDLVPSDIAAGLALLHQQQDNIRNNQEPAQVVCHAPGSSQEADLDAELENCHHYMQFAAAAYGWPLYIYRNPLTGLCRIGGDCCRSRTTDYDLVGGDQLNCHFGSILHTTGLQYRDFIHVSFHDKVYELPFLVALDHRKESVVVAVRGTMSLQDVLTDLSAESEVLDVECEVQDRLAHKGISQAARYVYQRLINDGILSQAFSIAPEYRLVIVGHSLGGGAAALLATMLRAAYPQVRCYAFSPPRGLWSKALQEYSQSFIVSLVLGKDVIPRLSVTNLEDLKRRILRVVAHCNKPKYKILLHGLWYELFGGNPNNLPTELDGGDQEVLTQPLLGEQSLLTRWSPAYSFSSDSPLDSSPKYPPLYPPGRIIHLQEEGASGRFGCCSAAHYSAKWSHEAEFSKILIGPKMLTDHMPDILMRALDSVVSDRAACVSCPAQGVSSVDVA
Tn6 DDE FP: inhibitors of Tn6 peptide binding to fibrin DD(E), primary screen, biochemical, fluorescence polarization, human fibrin, Tn6 probe. Fibrin DD(E) TRITC-Tn6 fluorescence polarization displacement. inhibition, % at 8.3 µM. actives 0.21% (n = 370,000);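 active means inhibition above a per-campaign cutoff: mean of compounds within control limits plus 3 SD, cut at about 15% in these data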;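 further: 0% = median of all compound wells on the plate and 100% = blocking peptide control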
Tn7 DDE FP: inhibitors of Tn7 peptide binding to fibrin DD(E), primary screen, biochemical, fluorescence polarization, human fibrin, Tn7 probe; Fibrinogen beta chain (Homo sapiens), P02675; FP displacement of FITC-Tn7 peptide from fibrin DD(E); 0% = median of compound wells per plate; inhibition, % at 8.3 µM; actives 0.13% (n = 370,000); AID 720508, 2013;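 active means inhibition above the mean of compounds falling within the control limits plus 3 SD of them, cut at about 14% in these data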;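 further: 0% = plate median of compound wells and 100% = 10 µM Aha-Tn7 peptide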
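Assay system: Human clot-derived fibrin DD(E) complex | Buffer or medium: Tris/NaCl/CaCl2 buffer, pH 7.8 | Repeats: One replicate per compound | Benchmarks: Aha-Tn7 high control | Measure: % inhibition scaled between sample-field median and high-control FP | Schedule: 10 min plus 3 h, room temperature | Signal: Fluorescence polarization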
* marks the source's active call; other numbers are inactive results.

Screening O=C(O)c1ccccc1NS(=O)(=O)c1ccc(NN=Cc2ccccc2F)c([N+](=O)[O-])c1 returned MT1-MMP act inh 8, TAG inh 10, Cardio protect -3, DAGLB inh 24, Tn6 DDE FP -7 and Tn7 DDE FP 9.
For Cc1cc(NC(=O)c2cccs2)cc(-c2nc3ncccc3o2)c1O the results were MT1-MMP act inh 5, TAG inh 38, Cardio protect 58*, DAGLB inh 1, Tn6 DDE FP -2 and Tn7 DDE FP -5.
Screening CCOc1ccc(C2CC(=O)c3c([nH]c(C(=O)OC)c3C)C2)cc1OC (centres undefined) returned MT1-MMP act inh 2, TAG inh 1, Cardio protect 8, DAGLB inh -2, Tn6 DDE FP -4 and Tn7 DDE FP -4.
For COc1cc(/C=N/NC(=O)c2cc(O)cc(O)c2)ccc1OC(=O)c1ccccc1 the results were MT1-MMP act inh 1, TAG inh 1, Cardio protect 56*, DAGLB inh -3, Tn6 DDE FP -20 and Tn7 DDE FP -2.
`CCCC(=O)N1CCC[C@]2(CC[C@H](CCC(C)=O)O2)C1` gave Tn6 DDE FP 2 and Tn7 DDE FP 4.
For CC(CCC(=O)O)C1CCC2C3CCC4C[C@H](O)CCC4(C)C3CC(=O)C12C (some centres undefined) the results were MT1-MMP act inh -1, Cardio protect 6, DAGLB inh 2, Tn6 DDE FP 4 and Tn7 DDE FP 7.
COc1cc(C2C(C#N)=C(C)NC3=C2C(=O)c2ccccc23)cc(OC)c1OC (centres undefined) was read as MT1-MMP act inh 13, Cardio protect 128*, DAGLB inh 3, Tn6 DDE FP -1 and Tn7 DDE FP 1.
`COC1C(CO)OC(n2c3c(Cl)cccc3c3c4c(c5c6cccc(Cl)c6[nH]c5c32)C(=O)NC4=O)C(O)C1O` (centres undefined) gave MT1-MMP act inh -43, TAG inh 72*, Cardio protect 8, DAGLB inh -9, Tn6 DDE FP 5 and Tn7 DDE FP -3.
For COc1ccccc1CN(C(=O)CNC(=O)c1ccco1)C(C(=O)NCC1CCCO1)c1ccccc1 (centres undefined) the results were MT1-MMP act inh -2, Cardio protect 68*, DAGLB inh 1, Tn6 DDE FP -3 and Tn7 DDE FP -1.
Screening CCN(CC)S(=O)(=O)c1ccc(C(=O)NCc2ccc3c(c2)OCO3)cc1 returned MT1-MMP act inh 7, TAG inh 8, Cardio protect 1, DAGLB inh -2, Tn6 DDE FP -1 and Tn7 DDE FP 5.
`COc1cc(C)cc2oc(=O)c(CC(=O)N3CCN(C(=O)C4COc5ccccc5O4)CC3)c(C)c12` (centres undefined) gave MT1-MMP act inh 1, Cardio protect 47*, DAGLB inh -1, Tn6 DDE FP -5 and Tn7 DDE FP 7.
`C[C@@H]1COc2cc(Br)ccc2S(=O)(=O)N1Cc1cn(Cc2ccc(F)cc2)nn1` gave Tn6 DDE FP 3 and Tn7 DDE FP -2.
`Cc1nc2ccccc2c(=O)n1/N=C/c1ccc2ccccc2c1O` gave MT1-MMP act inh -4, TAG inh 15, Cardio protect 57* and DAGLB inh 0.
`CC(OC(=O)CCc1nc2ccccc2c(=O)[nH]1)C(=O)Nc1ccc2c(c1)OCO2` (centres undefined) gave MT1-MMP act inh -1, TAG inh -4, Cardio protect 50*, DAGLB inh -1, Tn6 DDE FP 0 and Tn7 DDE FP 5.
Cc1cccc2sc(NC(=O)CCNS(=O)(=O)c3cccs3)nc12 was read as MT1-MMP act inh -5, TAG inh 65*, Cardio protect 24, DAGLB inh 3, Tn6 DDE FP 6 and Tn7 DDE FP 7.
`CCCN(C)C[C@@H]1Oc2ncc(Br)cc2C(=O)N([C@@H](C)CO)C[C@H]1C` gave MT1-MMP act inh 3, TAG inh 12, Cardio protect 6, DAGLB inh -4, Tn6 DDE FP -13 and Tn7 DDE FP 1.
For Cn1cc(C(=O)c2ccc(Cl)cc2Cl)cc1C(=O)N/N=C(\N)COc1ccc(Cl)cc1 the results were MT1-MMP act inh -4, TAG inh -28, Cardio protect 96*, DAGLB inh 4, Tn6 DDE FP 3 and Tn7 DDE FP -3.
`CC(C)CN1C(=O)C[C@]2(C(=O)N(C)c3ccc(NS(=O)(=O)c4ccc(F)cc4)cc32)C1c1ccccc1` (some centres undefined) gave Tn6 DDE FP 5 and Tn7 DDE FP -1.
Screening CCOC(=O)C(Cc1ccc(NC(=O)/C(=C/c2ccccc2)NC(=O)c2ccccc2)cc1)N1C(=O)c2ccccc2C1=O (centres undefined) returned MT1-MMP act inh 4, TAG inh 49, Cardio protect 42, DAGLB inh 3, Tn6 DDE FP -6 and Tn7 DDE FP -10.
For CCCn1c(NC(=O)c2cccc(S(=O)(=O)N3CCCC3)c2)nc2ccccc21 the results were MT1-MMP act inh -16, Cardio protect 99*, DAGLB inh -1, Tn6 DDE FP -7 and Tn7 DDE FP -1.
Screening COc1ccc(/C=C/C(=O)OCC(=O)c2c(N)n(C)c(=O)n(C)c2=O)c(OC)c1 returned MT1-MMP act inh -1, TAG inh 23, Cardio protect 5, DAGLB inh -2, Tn6 DDE FP 2 and Tn7 DDE FP -6.
For COCCNC[C@@]12CO[C@H](c3ccc(Cl)cc3)N1[C@@H](c1ccc(Cl)cc1)SC2 the results were Tn6 DDE FP 9 and Tn7 DDE FP -2.
CC1(C)CC2C1CCC1(O)CC2(C)CCC1N(O)c1ccc(C(=O)NCCO)cn1 (centres undefined) was read as MT1-MMP act inh 11, TAG inh 0, Cardio protect 51*, DAGLB inh 3, Tn6 DDE FP 4 and Tn7 DDE FP -9.
`COC(=O)c1cc2ccccn2c2c(C(=O)OC)c(C(=O)OC)cc1-2` gave MT1-MMP act inh 15, Cardio protect 79*, DAGLB inh 16, Tn6 DDE FP 2 and Tn7 DDE FP 1.
For CCOC(=O)c1cnc(-n2nc(C)cc2C)nc1NCc1ccccc1 the results were MT1-MMP act inh -2, Cardio protect 63*, DAGLB inh -4, Tn6 DDE FP 13 and Tn7 DDE FP 6.
COc1cc2ccccc2cc1C(=O)Nc1sc2c(c1C(N)=O)CCN(C(C)C)C2 was read as MT1-MMP act inh -11, TAG inh 54*, Cardio protect -17, DAGLB inh -2, Tn6 DDE FP -6 and Tn7 DDE FP -6.
CCCn1nc(C(=O)OCC(=O)c2c(N)n(C)c(=O)n(C)c2=O)c2ccccc2c1=O was read as MT1-MMP act inh -1, TAG inh -9, Cardio protect 61*, DAGLB inh 1, Tn6 DDE FP -6 and Tn7 DDE FP 0.
